Experiments:
Mus musculus [1] = assay: Anticonvulsant activity after intraperitoneal injection into mice measured in a maximal electroshock scree (MES) screen; type: functional
Mus musculus [2] = assay: Toxicity after intraperitoneal injection into mice by using toxicity screen test after 0.5 hr; type: organism-based; conditions: in vivo, ip
Procedure, shortened: (§1)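 Mice injected intraperitoneally at 30, 100 and 300 mg/kg and examined 0.5 and 4 h afterwards. Each entry is the minimum dose giving activity (MES protection, scPTZ protection, or rotorod failure for neurotoxicity) in half or more of the mice. Activity is called absent if nothing occurs at 300 mg/kg.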

Mus musculus [3] = assay: Anticonvulsant activity after intraperitoneal injection into mice by using scPTZ screen after 0.5 hr; type: functional
Rattus norvegicus [4] = assay: Anticonvulsant activity after oral administration into rats; type: functional; set-up: concentration or dose not given beside the values
Rattus norvegicus [5] = assay: Compound was tested for anticonvulsant activity after Oral Administration into Rats by using MES screen test after 4h,dose 12.5 mg/kg; number of rats out of four which were protected; type: functional
Procedure, shortened: (§2)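 Rats received the compound orally. […] Rats were tested in the MES screen at 0.25, 0.5, 1, 2 and 4 h. Each value is the number of rats protected out of 4. The test followed NINDS procedures.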

Rattus norvegicus [6] = assay: Compound was tested for anticonvulsant activity after Oral Administration into Rats by using MES screen test after 2h,dose 12.5 mg/kg; number of rats out of four which were protected; type: functional; procedure, shortened: as §2
Mus musculus [7] = assay: Compound was tested for toxicity after intraperitoneal injection into mice by using toxicity screen test after 4 hr; type: organism-based; conditions: in vivo, ip; procedure, shortened: as §1
Mus musculus [8] = assay: Anticonvulsant activity after intraperitoneal injection into mice by using MES screen test after 0.5 hr; type: functional
Rattus norvegicus [9] = assay: Compound was tested for anticonvulsant activity after Oral Administration into Rats by using MES screen test after 1h,dose 12.5 mg/kg; number of rats out of four which were protected; type: functional; procedure, shortened: as §2
Mus musculus [10] = assay: Anticonvulsant activity after intraperitoneal injection into mice by using scPTZ screen test after 4 hr; type: functional
Rattus norvegicus [11] = assay: Compound was tested for anticonvulsant activity after Oral Administration into Rats by using MES screen test after 0.25h,dose 12.5 mg/kg; No activity was demonstarted; type: functional, organism-based; set-up: dose 12.5 mg/kg; procedure, shortened: as §2
Rattus norvegicus [12] = assay: Compound was tested for anticonvulsant activity after Oral Administration into Rats by using MES screen test after 0.25h,dose 12.5 mg/kg; number of rats out of four which were protected; type: functional; procedure, shortened: as §2
Rattus norvegicus [13] = assay: Compound was tested for anticonvulsant activity after Oral Administration into Rats by using MES screen test after 4h,dose 50 mg/kg; number of rats out of four which were protected; type: functional; procedure, shortened: as §2
Rattus norvegicus [14] = assay: Compound was tested for anticonvulsant activity after Oral Administration into Rats by using MES screen test after 0.5h,dose 50 mg/kg; number of rats out of four which were protected; type: functional; procedure, shortened: as §2
Rattus norvegicus [15] = assay: Compound was tested for anticonvulsant activity after Oral Administration into Rats by using MES screen test after 2h,dose 50 mg/kg; number of rats out of four which were protected; type: functional; procedure, shortened: as §2
Rattus norvegicus [16] = assay: Compound was tested for anticonvulsant activity after Oral Administration into Rats by using MES screen test after 1h,dose 50 mg/kg; number of rats out of four which were protected; type: functional; procedure, shortened: as §2
Rattus norvegicus [17] = assay: Compound was tested for anticonvulsant activity after Oral Administration into Rats by using MES screen test after 0.25h,dose 50 mg/kg; number of rats out of four which were protected; type: functional; procedure, shortened: as §2
Rattus norvegicus [18] = assay: Compound was tested for anticonvulsant activity after Oral Administration into Rats by using MES screen test after 0.5h,dose 12.5 mg/kg; No activity was demonstarted; type: functional, organism-based; set-up: dose 12.5 mg/kg; procedure, shortened: as §2

CCCCCCCCc1ccc(Oc2ccc(/C=N/NC(N)=O)cc2)cc1
Dose (Mus musculus [1]): 300 mg/kg

CCCCCCCOc1ccc(Oc2ccc(/C=N/NC(N)=O)cc2)cc1
Dose (Mus musculus [2]): 300 mg/kg

N=C(S)N/N=C/c1ccc(Sc2ccc(F)cc2)cc1
Dose (Mus musculus [3]): 100 mg/kg | Activity (Rattus norvegicus [4]): 1 | Dose (Mus musculus [1]): 100 mg/kg | Activity (Rattus norvegicus [5]): 1 | Activity (Rattus norvegicus [6]): 1 | Dose (Mus musculus [7]): 100 mg/kg | Dose (Mus musculus [8]): 100 mg/kg | Activity (Rattus norvegicus [9]): 2 | Dose (Mus musculus [10]): 100 mg/kg | Activity (Rattus norvegicus [11]): No activity

Cc1cc(Cl)ccc1Oc1ccc(/C=N/NC(N)=O)cc1
Dose (Mus musculus [2]): 300 mg/kg | Dose (Mus musculus [3]): 30 mg/kg | Activity (Rattus norvegicus [4]): 3 | Dose (Mus musculus [1]): 30 mg/kg | Activity (Rattus norvegicus [5]): 4 | Activity (Rattus norvegicus [6]): 4 | Dose (Mus musculus [7]): 100 mg/kg | Dose (Mus musculus [8]): 30 mg/kg | Activity (Rattus norvegicus [9]): 4 | Dose (Mus musculus [10]): 30 mg/kg | Activity (Rattus norvegicus [11]): No activity

NC(=O)C(=O)N/N=C/c1ccc(Oc2ccc(F)cc2)cc1
Dose (Mus musculus [2]): 300 mg/kg | Dose (Mus musculus [7]): 300 mg/kg

CC/C(=N/NC(N)=O)c1ccccc1Oc1ccc(Cl)cc1
Dose (Mus musculus [1]): 300 mg/kg | Dose (Mus musculus [8]): 300 mg/kg

Cc1cc(Oc2ccc(/C=N/NC(N)=O)cc2)ccc1Cl
Dose (Mus musculus [2]): 300 mg/kg | Dose (Mus musculus [3]): 300 mg/kg | Activity (Rattus norvegicus [12]): 1 | Activity (Rattus norvegicus [4]): 4 | Dose (Mus musculus [1]): 30 mg/kg | Activity (Rattus norvegicus [5]): 4 | Activity (Rattus norvegicus [6]): 4 | Dose (Mus musculus [7]): 100 mg/kg | Dose (Mus musculus [8]): 30 mg/kg | Activity (Rattus norvegicus [9]): 4

NC(=O)N/N=C\c1ccc(Oc2cccc(F)c2)cc1
Activity (Rattus norvegicus [13]): 4 | Dose (Mus musculus [2]): 300 mg/kg | Dose (Mus musculus [3]): 100 mg/kg | Activity (Rattus norvegicus [14]): 4 | Activity (Rattus norvegicus [15]): 4 | Dose (Mus musculus [1]): 300 mg/kg | Activity (Rattus norvegicus [16]): 4 | Dose (Mus musculus [7]): 300 mg/kg | Activity (Rattus norvegicus [17]): 4 | Dose (Mus musculus [8]): 30 mg/kg

C/C(=N/NC(N)=O)c1ccccc1Oc1ccccc1
Dose (Mus musculus [2]): 300 mg/kg | Dose (Mus musculus [3]): 300 mg/kg | Dose (Mus musculus [8]): 300 mg/kg

NC(=O)N/N=C/c1ccc(Oc2ccc(F)cc2F)cc1
Activity (Rattus norvegicus [13]): 4 | Dose (Mus musculus [3]): 100 mg/kg | Activity (Rattus norvegicus [14]): 4 | Activity (Rattus norvegicus [15]): 4 | Dose (Mus musculus [1]): 30 mg/kg | Activity (Rattus norvegicus [16]): 4 | Activity (Rattus norvegicus [17]): 3 | Dose (Mus musculus [8]): 30 mg/kg

CCCc1ccccc1Oc1ccc(/C=N/NC(N)=O)cc1
Dose (Mus musculus [2]): 300 mg/kg | Activity (Rattus norvegicus [12]): 3 | Activity (Rattus norvegicus [4]): 3 | Dose (Mus musculus [1]): 30 mg/kg | Activity (Rattus norvegicus [5]): 4 | Activity (Rattus norvegicus [6]): 4 | Dose (Mus musculus [8]): 100 mg/kg | Activity (Rattus norvegicus [9]): 4

Cc1cc(I)ccc1Oc1ccc(/C=N/NC(N)=O)cc1
Dose (Mus musculus [2]): 300 mg/kg | Activity (Rattus norvegicus [12]): 2 | Activity (Rattus norvegicus [4]): 4 | Dose (Mus musculus [1]): 30 mg/kg | Activity (Rattus norvegicus [5]): 4 | Activity (Rattus norvegicus [6]): 4 | Dose (Mus musculus [7]): 100 mg/kg | Dose (Mus musculus [8]): 30 mg/kg | Activity (Rattus norvegicus [9]): 4

NC(=O)N/N=C/c1ccc(Oc2ccc(Cl)cc2)cc1
Activity (Rattus norvegicus [13]): 4 | Dose (Mus musculus [2]): 300 mg/kg | Dose (Mus musculus [3]): 30 mg/kg | Activity (Rattus norvegicus [14]): 4 | Activity (Rattus norvegicus [15]): 4 | Dose (Mus musculus [1]): 30 mg/kg | Activity (Rattus norvegicus [16]): 4 | Dose (Mus musculus [7]): 30 mg/kg | Activity (Rattus norvegicus [17]): 4 | Dose (Mus musculus [8]): 30 mg/kg

NC(=O)N/N=C\c1ccc(S(=O)(=O)c2ccccc2)cc1
Dose (Mus musculus [1]): 300 mg/kg

CC/C(=N/NC(N)=O)c1ccccc1Oc1ccc(Br)cc1
Dose (Mus musculus [7]): 300 mg/kg

N=C(S)N/N=C/c1ccc(Oc2ccc(F)cc2)cc1
Dose (Mus musculus [2]): 100 mg/kg | Dose (Mus musculus [3]): 30 mg/kg | Activity (Rattus norvegicus [4]): 2 | Dose (Mus musculus [1]): 30 mg/kg | Activity (Rattus norvegicus [5]): 1 | Activity (Rattus norvegicus [6]): 3 | Dose (Mus musculus [7]): 30 mg/kg | Dose (Mus musculus [8]): 30 mg/kg | Activity (Rattus norvegicus [9]): 2 | Dose (Mus musculus [10]): 30 mg/kg | Activity (Rattus norvegicus [11]): No activity

NC(=O)N/N=C/c1ccc(Oc2ccc(I)cc2)cc1
Activity (Rattus norvegicus [13]): 4 | Dose (Mus musculus [2]): 300 mg/kg | Dose (Mus musculus [3]): 100 mg/kg | Activity (Rattus norvegicus [14]): 4 | Activity (Rattus norvegicus [15]): 4 | Dose (Mus musculus [1]): 30 mg/kg | Activity (Rattus norvegicus [16]): 4 | Dose (Mus musculus [7]): 100 mg/kg | Activity (Rattus norvegicus [17]): 3 | Dose (Mus musculus [8]): 30 mg/kg | Dose (Mus musculus [10]): 300 mg/kg

NC(=O)N/N=C/c1ccc(Oc2ccc3ccccc3c2)cc1
Activity (Rattus norvegicus [12]): 1 | Activity (Rattus norvegicus [18]): No activity | Dose (Mus musculus [1]): 100 mg/kg | Activity (Rattus norvegicus [5]): 4 | Activity (Rattus norvegicus [6]): 4 | Dose (Mus musculus [8]): 100 mg/kg | Activity (Rattus norvegicus [9]): 3 | Dose (Mus musculus [10]): 300 mg/kg

Cc1cc(Oc2ccc(/C=N/NC(N)=O)cc2)ccc1F
Dose (Mus musculus [2]): 300 mg/kg | Activity (Rattus norvegicus [12]): 2 | Activity (Rattus norvegicus [4]): 4 | Dose (Mus musculus [1]): 30 mg/kg | Activity (Rattus norvegicus [5]): 4 | Activity (Rattus norvegicus [6]): 4 | Dose (Mus musculus [8]): 30 mg/kg | Activity (Rattus norvegicus [9]): 4

O=CN/N=C/c1ccc(Oc2ccc(F)cc2)cc1
Dose (Mus musculus [1]): 300 mg/kg | Dose (Mus musculus [7]): 300 mg/kg | Dose (Mus musculus [8]): 300 mg/kg | Dose (Mus musculus [10]): 300 mg/kg

C/C(=N/NC(N)=O)c1ccccc1Oc1ccc(Cl)cc1
Dose (Mus musculus [2]): 300 mg/kg | Dose (Mus musculus [3]): 300 mg/kg | Dose (Mus musculus [1]): 300 mg/kg | Dose (Mus musculus [7]): 300 mg/kg | Dose (Mus musculus [8]): 300 mg/kg | Dose (Mus musculus [10]): 300 mg/kg

N#Cc1ccc(Oc2ccc(/C=N\NC(N)=O)cc2)cc1
Dose (Mus musculus [2]): 300 mg/kg | Dose (Mus musculus [3]): 30 mg/kg | Activity (Rattus norvegicus [12]): 2 | Activity (Rattus norvegicus [4]): 4 | Dose (Mus musculus [1]): 30 mg/kg | Activity (Rattus norvegicus [5]): 4 | Activity (Rattus norvegicus [6]): 4 | Dose (Mus musculus [7]): 100 mg/kg | Dose (Mus musculus [8]): 30 mg/kg | Activity (Rattus norvegicus [9]): 4 | Dose (Mus musculus [10]): 30 mg/kg

NC(=O)N/N=C/c1ccc(Oc2ccc(F)cc2Br)cc1
Activity (Rattus norvegicus [13]): 4 | Dose (Mus musculus [2]): 300 mg/kg | Dose (Mus musculus [3]): 300 mg/kg | Activity (Rattus norvegicus [14]): 4 | Activity (Rattus norvegicus [15]): 4 | Dose (Mus musculus [1]): 100 mg/kg | Activity (Rattus norvegicus [16]): 4 | Dose (Mus musculus [7]): 300 mg/kg | Activity (Rattus norvegicus [17]): 4 | Dose (Mus musculus [8]): 100 mg/kg

C/C(=N/NC(N)=O)c1ccccc1Oc1ccc(Br)cc1
Dose (Mus musculus [2]): 300 mg/kg

NC(=O)N/N=C/c1ccc(Oc2ccccc2Cl)cc1
Activity (Rattus norvegicus [13]): 4 | Dose (Mus musculus [2]): 300 mg/kg | Dose (Mus musculus [3]): 100 mg/kg | Activity (Rattus norvegicus [14]): 4 | Activity (Rattus norvegicus [15]): 4 | Dose (Mus musculus [1]): 30 mg/kg | Activity (Rattus norvegicus [16]): 4 | Activity (Rattus norvegicus [17]): 3 | Dose (Mus musculus [8]): 30 mg/kg | Dose (Mus musculus [10]): 300 mg/kg

Cc1ccc(Oc2ccc(/C=N/NC(N)=O)cc2)cc1C
Dose (Mus musculus [3]): 300 mg/kg | Activity (Rattus norvegicus [4]): 2 | Dose (Mus musculus [1]): 30 mg/kg | Activity (Rattus norvegicus [5]): 4 | Activity (Rattus norvegicus [6]): 4 | Dose (Mus musculus [7]): 300 mg/kg | Dose (Mus musculus [8]): 100 mg/kg | Activity (Rattus norvegicus [9]): 4 | Activity (Rattus norvegicus [11]): No activity

— ChEMBL document CHEMBL1129428 (J Med Chem, 1996)
